The record followed here is PubChem BioAssay AID522 (The Scripps Research Institute Molecular Screening Center, 2006).

In all, about 65,000 compounds went through this assay and about 1,200 (1.8%) were called active.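 Rule for the calls: active = activation above the mean activation of all tested compounds plus 3 SD (cut at about 50% in these data); inactive = the rest.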 Only a selection was taken, and actives are over-represented in it overall.

Chain of Steroidogenic factor 1 (Homo sapiens) (Q13285 whole entry, looked up, the tested form may be a part): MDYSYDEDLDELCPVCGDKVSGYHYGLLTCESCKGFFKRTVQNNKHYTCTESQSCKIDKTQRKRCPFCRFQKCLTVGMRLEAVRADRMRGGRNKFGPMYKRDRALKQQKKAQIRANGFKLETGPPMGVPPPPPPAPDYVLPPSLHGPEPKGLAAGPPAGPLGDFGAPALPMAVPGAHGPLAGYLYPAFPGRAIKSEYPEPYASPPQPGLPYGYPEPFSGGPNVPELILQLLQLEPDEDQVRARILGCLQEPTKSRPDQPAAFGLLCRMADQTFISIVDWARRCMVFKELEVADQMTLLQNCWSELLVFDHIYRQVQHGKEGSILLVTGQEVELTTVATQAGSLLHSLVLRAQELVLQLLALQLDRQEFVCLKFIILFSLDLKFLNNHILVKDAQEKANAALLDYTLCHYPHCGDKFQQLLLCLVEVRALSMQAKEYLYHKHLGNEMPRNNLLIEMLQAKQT

The target in the assay is Steroidogenic factor 1 (Homo sapiens) (UniProt Q13285). In words: SF-1 ligand-binding domain transactivation enhancers – cell-based, CHO-K1, Gal4-SF-1 LBD, luciferase luminescence, primary screen (AID 522). The conditions noted are these: CHO-K1 Gal4-SF-1 LBD luciferase reporter; at 10 µM; hits give high values; % increase over DMSO SF-1-specific signal. The essentials:
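Test system: CHO-K1 cells co-transfected with Gal4 DBD–human SF-1 LBD, 5xGal4 luciferase reporter. Quantity: 4,000 cells per well. Compound: 10 µM only. Incubation: compound added 1 h post-seeding, 20 h exposure at 37 °C, 5% CO2. Detection: SteadyLite luciferase luminescence. Replication: one test per compound.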
On the technique in general: A reporter such as luciferase makes a cellular process visible.
Consider `COc1ccc(CN(C(=O)c2cccs2)c2nccs2)cc1OC`, for which the activation was 7.7% (inactive).

On to `Cn1c(=NC(=O)c2ccco2)sc2cccc(F)c21`, for which the activation was 91.8% (active).

In the case of `COc1ccc(OCc2ccc(-c3nc4ccccc4c(=O)n3N)o2)cc1`, the activation was 59% (active).

As for `COC(=O)c1ccc(NC(=O)c2ccco2)cc1`, the activation was 85.3% (active).

Regarding `CCc1nnc(NC(=O)CSc2nnc(Cc3ccccc3)n2-c2ccc(OC)cc2)s1`, the activation was -17.5% (inactive).

Regarding `CCOC(=O)N1CCN(C(=O)C2CCN(S(C)(=O)=O)CC2)CC1`, the activation is 10.2% (inactive).

As to `O=C(Cc1nn[nH]n1)NCCC1=CCCCC1`, the activation was 3.7% (inactive).

With `CCOC(=O)C1CCN(C(=O)Cc2c(C(=O)O)[nH]c3ccccc23)CC1`, the activation was -12.1% (inactive).

For `Cc1ccc(C2CC(=O)NC(SCC(=O)OCc3ccccc3)=C2C#N)o1` (centres undefined), the activation was -4.2% (inactive).

With `c1c2c(cc3sc(N4CCCCC4)nc13)OCCO2`, the activation was -71.4% (inactive).

As for `Cc1cc(NC(=O)c2cc(-c3cccs3)on2)nn1Cc1ccc(Cl)cc1`, the activation was -2.6% (inactive).

Take `Cc1ccccc1Cn1c(=O)[nH]c2ccccc21`: the activation is -12.9% (inactive).

For `CCc1nnc(NC(=O)CCC(=O)O)s1`, the activation was -8.1% (inactive).

For the compound `COc1ccc(-n2nnc3c(=O)n(CC(=O)OCc4ccccc4)cnc32)cc1`, the activation was 9.3% (inactive).

Turning to `N#Cc1nc(Cc2ccccc2)oc1NCCc1ccccc1`, the activation was 63.4% (active).

For the compound `CCOC(=O)c1cnc(SCC(=O)NCc2ccco2)nc1N`, the activation is 19.1% (inactive).

Consider `Cn1nnc(NC(=O)CSc2ncn[nH]2)n1`, for which the activation was 4.4% (inactive).

For `Cc1occc1C(=O)N1CCCc2ccccc21`, the activation is -7.2% (inactive).

Regarding `Cc1c(C(=O)NCC2CCCO2)sc2nc(-c3ccccc3)cn12` (centres undefined), the activation is 9% (inactive).

For the compound `COc1ccc(-c2nc(-c3ccccc3)no2)c(OC)c1`, the activation was -82.9% (inactive).

In the case of `O=C(Nc1ccc(Cl)cc1)c1ccsn1`, the activation was 73.5% (active).

On to `O=C(Nc1ccc(Cl)cn1)Nc1cccs1`, for which the activation was 47.6% (inactive).

For the compound `CCOC(=O)C1CCN(Cc2coc3ccc(Cl)cc3c2=O)CC1`, the activation was -25.8% (inactive).

For the compound `COc1cc(C2C(C(=O)c3ccc(C)o3)=C(O)C(=O)N2CCc2ccccc2)ccc1O` (centres undefined), the activation was 8.7% (inactive).

For `N#Cc1c(NC(=O)CCCN2C(=O)c3ccccc3C2=O)oc(-c2ccccc2)c1-c1ccccc1`, the activation was 12.7% (inactive).

In the case of `Cc1cccc(NC(=O)c2ccc3ccccc3n2)n1`, the activation was 98.6% (active).

For `CN(CCc1ccccn1)S(=O)(=O)c1ccc2c3c(cccc13)C(=O)N2`, the activation is 14.4% (inactive).

Turning to `COc1ccc(CCNC(=O)c2cc(-c3ccc4c(c3)OCO4)on2)cc1OC`, the activation is 3.9% (inactive).

As to `CCOC(=O)c1nc(-c2ccc3c(c2)OCO3)[nH]c1C`, the activation is 46.3% (inactive).

With `CCOc1cc(C(=O)Nc2ncccn2)cc(OCC)c1OCC`, the activation was -1.3% (inactive).

Take `COc1ccc(S(=O)(=O)NC2(C(F)(F)F)N=C3SCCN3C2=O)cc1` (centres undefined): the activation was 19.3% (inactive).

With `Cn1c(/C(C#N)=C2/CCCCCN2)nc2ccccc21`, the activation was 9.6% (inactive).

As to `Cn1nnnc1SCC(=O)N1CCN(Cc2ccccc2)CC1`, the activation was -17.2% (inactive).

On to `O=C(Nc1nnc(CCc2ccccc2)s1)C1CCCO1` (centres undefined), for which the activation was 21.6% (inactive).

Consider `O=C(c1cnn2ccccc12)N1CCc2ccccc21`, for which the activation was 111% (active).

As for `CCN1C(=O)c2cccc3c(N)ccc1c23`, the activation was 15.3% (inactive).

`O=C(NCc1ccccn1)c1cc2ccccc2oc1=O`: the activation was 12.4% (inactive).

In the case of `CS(=O)(=O)N1CCN(C(=O)Cc2ccccc2)CC1`, the activation is 3.5% (inactive).

Consider `COc1ccc(OCC(=O)N2CCN(C(=O)COc3ccccc3)CC2)cc1`, for which the activation was -5.8% (inactive).

On to `O=C(CCC(=O)N1CCN(S(=O)(=O)c2ccccc2)CC1)NC1CCCc2ccccc21` (centres undefined), for which the activation was -3.9% (inactive).

Consider `CCCCCNC(=O)Cc1ccc(OC)cc1`, for which the activation was -9.8% (inactive).

On to `COc1ccc(-n2ncc3c(N4CCCc5ccccc54)ncnc32)cc1`, for which the activation was 33.2% (inactive).

In the case of `Cc1ccc(C(c2nnnn2CS(=O)(=O)c2ccc(C)cc2)N2CCC(C(N)=O)CC2)cc1` (centres undefined), the activation is -4.8% (inactive).

Take `O=C(CSc1nc2[nH]ncc2c(=O)n1-c1ccccc1)N1CCCc2ccccc21`: the activation was 22.2% (inactive).

For `O=C(Nc1ccc(Oc2ccccc2)cc1)c1ccco1`, the activation was 44% (inactive).

On to `O=C(O)CSCc1nc2ccccc2s1`, for which the activation is 15.5% (inactive).

`COc1ccccc1Nc1ncc(C(C)=O)c(C)n1`: the activation was 34% (inactive).

For `COc1ccc(-c2cn3ccsc3n2)cc1`, the activation was 53.3% (active).

In the case of `Cc1cc(NC(=O)COc2ccc(Cl)cc2Cl)n(CCC#N)n1`, the activation is 28.2% (inactive).

In the case of `c1ccc(Nc2nc(-c3ccncc3)cs2)nc1`, the activation is 36.9% (inactive).

`Cc1ccc(F)cc1NC(=O)Cc1nn(C)c(=O)c2ccccc12`: the activation was -42.9% (inactive).

Regarding `COC(=O)c1ccc(NCC(=O)c2ccccc2)cc1`, the activation is 68.7% (active).

Turning to `CCOC(=O)c1sc(=S)n2c1[nH]c(=O)c1ccc(C(=O)OC)cc12`, the activation was -7.4% (inactive).

As to `CC(=O)N1CCC(C(=O)Nc2nc(-c3ccccc3)ns2)CC1`, the activation was -1.6% (inactive).

Regarding `CCN1C(=O)/C(=C\N2CCN(c3ccccc3)CC2)SC1=S`, the activation is -22.3% (inactive).

With `COc1ccc2[nH]c(=O)c(-c3noc(-c4ccc(F)cc4)n3)cc2c1`, the activation is -0.1% (inactive).

For `COc1ccc(-n2ncc3c(N4CCc5ccccc54)ncnc32)cc1`, the activation was 59.8% (active).

On to `CC(=O)c1cc(C#N)c(SCC(=O)C(C)(C)C)nc1C`, for which the activation is 57.1% (active).

On to `Cc1nc2c(c(=O)n1Cc1ccco1)c1nc3ccccc3nc1n2Cc1ccccc1`, for which the activation is -2.3% (inactive).

Consider `O=C(Nc1ccc(-c2nnc(-c3ccccc3)o2)cc1)c1ccc(Br)o1`, for which the activation is 10.9% (inactive).

For the compound `CC1Cn2c(nnc2-c2cccs2)S1` (centres undefined), the activation was -15.2% (inactive).

For the compound `CCOC(=O)c1c(C)[nH]c(C(=O)NCc2ccccc2OC)c1C`, the activation is 24.8% (inactive).

In the case of `CN(C(=O)CSc1nnnn1-c1ccccc1)C1CCCCC1`, the activation was 34.6% (inactive).

As for `CCN(CC)c1ccc(C(=O)OCC(=O)c2ccco2)cc1`, the activation was 53.6% (active).
